Tests used:
Jurkat [1] = assay: Cytotoxicity against human Jurkat cells assessed as cell viability at 10 uM measured after 48 hrs by WST-1 assay relative to control; type: functional; conditions: read-out: Activity
In short: (§1)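 Ten-line human panel (9 cancer, 1 non-cancerous). Cells were seeded at a pre-established optimal density (500–30 × 10³ per well) and settled overnight. Compounds came from 10 mM DMSO stocks and were tested at two concentrations. WST-1 readout followed the manufacturer's protocol at the end of cultivation. Viability is expressed as % of untreated control cells, mean of three independent experiments.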

MOLT-4 [2] = assay: Cytotoxicity against human MOLT-4 cells assessed as cell viability at 10 uM measured after 48 hrs by WST-1 assay relative to control; type: functional; conditions: read-out: Activity; in short: as §1
A549 [3] = assay: Cytotoxicity against human A549 cells assessed as cell viability at 10 uM measured after 48 hrs by WST-1 assay relative to control; type: functional; conditions: read-out: Activity; in short: as §1
HT-29 [4] = assay: Cytotoxicity against human HT-29 cells assessed as cell viability at 10 uM measured after 48 hrs by WST-1 assay relative to control; type: functional; conditions: read-out: Activity; in short: as §1
PANC-1 [5] = assay: Cytotoxicity against human PANC-1 cells assessed as cell viability at 10 uM measured after 48 hrs by WST-1 assay relative to control; type: functional; conditions: read-out: Activity; in short: as §1
A2780 [6] = assay: Cytotoxicity against human A2780 cells assessed as cell viability at 10 uM measured after 48 hrs by WST-1 assay relative to control; type: functional; conditions: read-out: Activity; in short: as §1
HeLa [7] = assay: Cytotoxicity against human HeLa cells assessed as cell viability at 10 uM measured after 48 hrs by WST-1 assay relative to control; type: functional; conditions: read-out: Activity; in short: as §1
MCF7 [8] = assay: Cytotoxicity against human MCF7 cells assessed as cell viability at 10 uM measured after 48 hrs by WST-1 assay relative to control; type: functional; conditions: read-out: Activity; in short: as §1
SAOS-2 [9] = assay: Cytotoxicity against human SAOS-2 cells assessed as cell viability at 10 uM measured after 48 hrs by WST-1 assay relative to control; type: functional; conditions: read-out: Activity; in short: as §1
[10] = Cytotoxicity against human MRC5 cells assessed as cell viability at 10 uM measured after 48 hrs by WST-1 assay relative to control; type: cell-based; conditions: read-out: Activity; in short: as §1
Jurkat [11] = assay: Cytotoxicity against human Jurkat cells assessed as cell viability at 100 uM measured after 48 hrs by WST-1 assay relative to control; type: functional; conditions: read-out: Activity; in short: as §1
MOLT-4 [12] = assay: Cytotoxicity against human MOLT-4 cells assessed as cell viability at 100 uM measured after 48 hrs by WST-1 assay relative to control; type: functional; conditions: read-out: Activity; in short: as §1
A549 [13] = assay: Cytotoxicity against human A549 cells assessed as cell viability at 100 uM measured after 48 hrs by WST-1 assay relative to control; type: functional; conditions: read-out: Activity; in short: as §1
HT-29 [14] = assay: Cytotoxicity against human HT-29 cells assessed as cell viability at 100 uM measured after 48 hrs by WST-1 assay relative to control; type: functional; conditions: read-out: Activity; in short: as §1
PANC-1 [15] = assay: Cytotoxicity against human PANC-1 cells assessed as cell viability at 100 uM measured after 48 hrs by WST-1 assay relative to control; type: functional; conditions: read-out: Activity; in short: as §1
A2780 [16] = assay: Cytotoxicity against human A2780 cells assessed as cell viability at 100 uM measured after 48 hrs by WST-1 assay relative to control; type: functional; conditions: read-out: Activity; in short: as §1
HeLa [17] = assay: Cytotoxicity against human HeLa cells assessed as cell viability at 100 uM measured after 48 hrs by WST-1 assay relative to control; type: functional; conditions: read-out: Activity; in short: as §1
MCF7 [18] = assay: Cytotoxicity against human MCF7 cells assessed as cell viability at 100 uM measured after 48 hrs by WST-1 assay relative to control; type: functional; conditions: read-out: Activity; in short: as §1
SAOS-2 [19] = assay: Cytotoxicity against human SAOS-2 cells assessed as cell viability at 100 uM measured after 48 hrs by WST-1 assay relative to control; type: functional; conditions: read-out: Activity; in short: as §1
[20] = Cytotoxicity against human MRC5 cells assessed as cell viability at 100 uM measured after 48 hrs by WST-1 assay relative to control; type: cell-based; conditions: read-out: Activity; in short: as §1
A549 [21] = assay: Cytotoxicity against human A549 cells assessed as reduction in cell viability incubated for 24 hrs by MTT assay; type: functional, cell-based; conditions: A549, 24 h
In short: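 A-549 cells in DMEM with 10% FBS and 1% penicillin-streptomycin were attached overnight. Compounds were prepared in PBS and serially diluted in DMEM, then incubated 24 h. Viability was read by colorimetric MTT reduction against an untreated control on each plate (100%). IC50 came from four-parameter nonlinear regression of the log concentration-response curve, mean ± SEM. MTC is the highest concentration not differing from control (t-test).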

A549 [22] = assay: Cytotoxicity against human A549 cells assessed as maximum tolerated concentration incubated for 24 hrs by MTT assay; type: functional
In short: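 A-549 cells in DMEM with 10% FBS and 1% penicillin-streptomycin, left to attach overnight. Compounds made up in PBS, serially diluted in DMEM, incubated 24 h, then viability read by MTT reduction against untreated controls on each plate. MTC taken as the highest concentration showing no significant difference from non-treated control (t-test).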

MOLT-4 [23] = assay: Radioprotective activity against gamma irradiation-induced apoptosis in human MOLT-4 cells assessed as viable cells at 100 uM pretreated with compound for 1 hr followed by gamma irradiation and measured after 24 hrs by annexinV/propidium iodide staining based flow cytometry (reference value: 40 %); type: functional; conditions: MOLT-4, light or radiation study, time 25 hrs, read-out: Activity
[24] = Toxicity in C57Bl/6 mouse assessed as mouth death at 100 mg/kg, ip measured after 30 days; type: organism-based; conditions: in vivo, 720 h, time 30 day
In short: (§2)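 Safety in C57Bl/6 mice (27 ± 3 g) given a single 100 mg/kg i.p. injection without irradiation. Deaths, adverse effects and body weight followed over 30 days against an untreated control group. Weight reported as change from day 0.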

[25] = Toxicity in C57Bl/6 mouse assessed as adverse effects at 100 mg/kg, ip measured after 30 days; type: organism-based; conditions: in vivo, 720 h, time 30 day; in short: as §2
[26] = Toxicity in C57Bl/6 mouse assessed as average body weight at 100 mg/kg, ip and measured immediately (reference value: 26.3 +/- 2.4 g); type: organism-based; conditions: in vivo
[27] = Toxicity in C57Bl/6 mouse assessed as average body weight at 100 mg/kg, ip measured after 30 days (reference value: 27 +/ 3.2 g); type: organism-based; conditions: in vivo, 720 h, time 30 day
[28] = Toxicity in C57Bl/6 mouse assessed as change in body weight at 100 mg/kg, ip measured after 30 days (reference value: 103 +/- 12 %); type: organism-based; conditions: in vivo, 720 h, time 30 day
Mus musculus [29] = assay: Radioprotective activity in C57Bl/6 mouse assessed as median survival time at 100 mg/kg, ip administered 5 min prior to gamma-irradation at 8.5 Gy and measured after 30 days (reference value: 12 days); type: functional
Mus musculus [30] = assay: Radioprotective activity in C57Bl/6 mouse assessed as average body weight at 100 mg/kg, ip administered 5 min prior to gamma-irradation at 8.5 Gy and measured immediately (reference value: 25.4 +/- 2.6 g); type: functional
[31] = Immuno-toxicity in C57Bl/6 mouse assessed as decrease in absolute number of lymphocytes at 100 mg/kg, ip measured after 7 to 12 days post-treatment by flow cytometry; type: organism-based; conditions: in vivo, time 7-12 day
HT-29 [32] = assay: Cytotoxicity against human HT-29 cells assessed as growth percent at 100 uM by WST-1 assay relative to control; type: functional; conditions: HT-29, read-out: Activity, time 48 hrs
MCF7 [33] = assay: Cytotoxicity against human MCF7 cells assessed as growth percent at 100 uM by WST-1 assay relative to control; type: functional; conditions: MCF7, read-out: Activity, time 48 hrs

Structure (SMILES) | viability at 10 µM (Jurkat [1]) | viability at 10 µM (MOLT-4 [2]) | viability at 10 µM (A549 [3]) | viability at 10 µM (HT-29 [4]) | viability at 10 µM (PANC-1 [5]) | viability at 10 µM (A2780 [6]) | viability at 10 µM (HeLa [7]) | viability at 10 µM (MCF7 [8]) | viability at 10 µM (SAOS-2 [9]) | viability at 48 h, 10 µM [10] | viability at 100 µM (Jurkat [11]) | viability at 100 µM (MOLT-4 [12]) | viability at 100 µM (A549 [13]) | viability at 100 µM (HT-29 [14]) | viability at 100 µM (PANC-1 [15]) | viability at 100 µM (A2780 [16]) | viability at 100 µM (HeLa [17]) | viability at 100 µM (MCF7 [18]) | viability at 100 µM (SAOS-2 [19]) | viability at 48 h, 100 µM [20] | also measured
Cc1ccccc1OCC(O)CN1CCN(CCO)CC1 (stereo unspecified) | 106% | 104% | 95% | 98% | 102% | 101% | 102% | 103% | 103% | 97% | 92% | 86% | 114% | 151% | 116% | 79% | 96% | 95% | 84% | 104% | IC50 (A549 [21]): 3400 µM; MTD (A549 [22]): 0.39 mM; viability at 100 µM (MOLT-4 [23]): 62%; Activity [24]: Non-Toxic; Activity [25]: Non-Toxic; Activity [26]: 26.2 g; Activity [27]: 27.2 g; Activity [28]: 104%; MST (Mus musculus [29]): 7 days; Activity (Mus musculus [30]): 27.3 g; Activity [31]: Toxic
OCCN1CCN(CC(O)COc2cccc3ccccc23)CC1 (stereo unspecified) | 96% | 98% | 98% | 93% | 102% | 97% | 99% | 103% | 97% | 102% | 76% | 83% | 107% | 53% | 101% | 77% | 129% | 64% | 97% | 78% | growth at 100 µM (HT-29 [32]): 53%; growth at 100 µM (MCF7 [33]): 64%; IC50 (A549 [21]): 420 µM; MTD (A549 [22]): 0.07 mM; viability at 100 µM (MOLT-4 [23]): 59%
